Experimental data from PMC5626417 (International Journal of Nanomedicine, 2017).
Values belong to the compound of their own block, whether it stands above or below them. Ends that are not written are not given here.

Assays:
HeLa cells [1] = conditions: after 20 hours of incubation with 1 μM (0.854 μg/mL) PTX; cited from earlier work
[2] = In vivo plasma concentration and bio-distribution of PTX; parameters: species or system BALB/c mice; conditions: mice, HPLC
Outline: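 Female BALB/c mice (4–6 weeks, 18–22 g) carried subcutaneous HeLa xenografts (5×10^6 cells) grown to ~50 mm3. Filtered formulations (100 μL) were dosed daily via tail vein for 2 weeks. Blood and organs (lung, liver, kidney, heart, spleen) were saline-washed, weighed and stored at −20°C. Plasma and homogenates were methanol-precipitated and spun at 12,000 rpm for 10 min; PTX was quantified by C18 HPLC at 227 nm.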

[3] = test system: L292 cells, HCT cells, A594 cells, Hep-G2 cells, and HSC cells; assay: Cytotoxicity of Rq and Rq/PTX on other cell types; format: cell-based; conditions: 24 hours incubation with 1,000 μM Rq; Figure S2
HeLa cells [4] = assay: Cytotoxicity of CPP; format: cell-based, Human; conditions: MTT, 3 and 24 hours incubation, up to 1,000 μM
Outline: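 HeLa cells seeded at 5×10^3/well and grown 24 h. Exposed to peptide at 50–1,000 μM for 3 h, washed twice with PBS, then given fresh medium for 24 h. A parallel arm used 100 and 1,000 μM for 24 h. Viability by MTT (3 h, DMSO solubilisation, OD492), expressed as percent of untreated cells.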

HeLa cells [5] = assay: Cellular uptake and distribution by fluorescence / confocal microscopy; format: cell-based, Human; conditions: 10 and 100 μM, 30 minutes, 37°C, serum-free medium
Outline: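 HeLa cells (4×10^4) on coverslips, 24 h, then FITC-labelled peptide or FITC alone at 10 or 100 μM in serum-free medium, 37°C for 30 min. Washed twice in PBS with heparin to strip surface-bound peptide, fixed in 4% PFA. For widefield imaging, nuclei were DAPI-stained; for intracellular distribution, cells were imaged by confocal microscopy immediately after fixation.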

PTX level in tissues (organs) ([2]; after 2 weeks of daily tail vein treatment, tissue homogenate): accumulated in liver, kidney, and heart
drop in the PTX concentration in plasma ([2]; tail vein injection, 30 minutes versus 24 hours after injection): sharply decreased
Compound: CC(=O)O[C@H]1C(=O)[C@@]2(C)[C@H]([C@H](OC(=O)c3ccccc3)[C@]3(O)C[C@H](OC(=O)[C@H](O)[C@@H](NC(=O)c4ccccc4)c4ccccc4)C(C)=C1C3(C)C)[C@]1(OC(C)=O)CO[C@@H]1C[C@@H]2O [PTX, paclitaxel]
intracellular PTX concentration (HeLa cells [1]): 0.206 mg/mL

Compound: RRRRQWWQW [Rq]
cell viability of other cell types after incubation with Rq [3]: no significant decrease in the cell viability
cell viability after incubation with Rq (HeLa cells [4]): Nearly all the cells were viable

Compound: fluorescein isothiocyanate [FITC]
green fluorescence in cells (fluorescence microscopy) (HeLa cells [5]): no fluorescence was observed
